{"source": "the M2OR odorant receptor database", "molecular_target": "T1, OR51E1 (Homo sapiens) (UniProt Q8TCB6)", "T1 sequence (whole entry)": "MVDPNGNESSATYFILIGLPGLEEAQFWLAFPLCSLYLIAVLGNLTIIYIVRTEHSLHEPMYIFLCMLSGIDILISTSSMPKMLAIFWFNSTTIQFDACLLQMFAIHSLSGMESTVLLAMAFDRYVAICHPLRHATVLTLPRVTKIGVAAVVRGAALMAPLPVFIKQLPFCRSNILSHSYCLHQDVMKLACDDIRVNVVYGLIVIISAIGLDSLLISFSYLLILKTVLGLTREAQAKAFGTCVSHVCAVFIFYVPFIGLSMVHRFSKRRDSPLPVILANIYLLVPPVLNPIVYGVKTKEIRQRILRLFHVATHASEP", "settings": "stereoisomer not certain", "how_it_was_run": "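Assay methods differ from source to source, frequently being transient luciferase assays in mammalian cell lines. For each receptor–molecule pair, the label responsive (active) applies when the original authors judged the measured signal statistically different from baseline, and non-responsive (inactive) applies otherwise.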"}
{"compound": "CCCC(C)C(=O)O", "note": "(stereo unspecified)", "values": [{"measurement": "odorant receptor agonist call", "result": "active"}]}
